In ChEMBL document CHEMBL1122273, “5-sulfamoylorthanilic acids, a sulfonamide series with salidiuretic activity” (J Med Chem, 1983):
The source made the active and inactive calls. No cut-off for these calls is given here.

Experiments:
[1] = system: Canis familiaris; assay: Saluretic activity in the dog measured as concentration of Cl - in urinary excretion (2 animals/dose) at (dose 1.56 mg/Kg, po); format: functional, Canis lupus familiaris, Urine
Procedure, shortened: (§1)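 Male beagles trained to the procedures, food withdrawn 24 h before, tap water ad libitum. Bladder emptied by catheter, then 20 mL/kg tap water by stomach tube, plus 4 mL/kg orally at each hourly catheterization up to 8 h. The first 2 h of urine served as control. Compound given orally after the second catheterization. Urine from 1–6 h post-dose pooled; Na⁺ and K⁺ by flame photometry, Cl⁻ argentometrically, in mequiv/kg.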

[2] = system: Canis familiaris; assay: Salidiuretic activity on the basis of the 1.56 mg/Kg po dog assay; Compound was highly active; format: functional, organism-based; details: Canis lupus familiaris; Urine
[3] = It is the ratio, measured as saluretic activity in the dog as concentration of Cl- in urinary excretion (dose 1.56 mg/Kg, po) to that of (Na+)+(K+); format: functional, Urine
Procedure, shortened: (§2)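 Trained male beagles, fasted 24 h with tap water ad libitum. Bladder emptied by catheter, then 20 mL/kg tap water by stomach tube, with 4 mL/kg water at each hourly catheterization up to 8 h. The first 2 h of urine served as control. Oral dosing came after the second catheterization, and 1–6 h urine was pooled. Na⁺ and K⁺ were measured by flame photometry, Cl⁻ argentometrically, in mequiv/kg.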

[4] = system: Canis familiaris; assay: Saluretic activity in the dog measured as concentration of K+ in urinary excretion (2 animals/dose) at (dose 1.56 mg/Kg, po); format: functional, Canis lupus familiaris, Urine
Procedure, shortened: (§3)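 Male beagles trained to rest on a table and to accept stomach tube and catheter. Food withdrawn 24 h before, tap water ad libitum. Bladder emptied by catheter, then 20 mL/kg tap water by stomach tube. Catheterized hourly up to 8 h with 4 mL/kg water orally each time; first 2 h urine served as control. Oral dosing after second catheterization. Pooled 1–6 h urine; Na⁺/K⁺ by flame photometry, Cl⁻ argentometrically.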

[5] = species: Rattus norvegicus; assay: Saluretic activity in the rat measured as concentration of K+ in urine; format: functional
Procedure, shortened: (§4)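 Rats deprived of food 24 h, water ad libitum, dosed 50 mg/kg by stomach tube as suspension in 2% starch, no extra water load. Groups of three in diuresis funnels; urine over first 5 h collected. Na⁺ and K⁺ by flame photometry, Cl⁻ argentometrically; expressed as mequiv/kg.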

[6] = species: Rattus norvegicus; assay: Diuretic activity in the rats, determined by a modified Lipschitz test; format: functional, Urine
Procedure, shortened: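 Modified Lipschitz test: rats deprived of water 24 h, grouped in threes of similar weight in diuresis funnels. Oral dose of 50 mg/kg, suspended in 2% starch solution, by stomach tube.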

[7] = system: Canis familiaris; assay: Saluretic activity in the dog measured as concentration of Na+ in urinary excretion (2 animals/dose) at (dose 1.56 mg/Kg, po); format: functional, Canis lupus familiaris, Urine; procedure, shortened: as §3
[8] = system: Canis familiaris; assay: Diuretic activity in the dog (2 animals/dose) at (dose 1.56 mg/Kg), when administered perorally; format: functional, Canis lupus familiaris, Urine; procedure, shortened: as §2
[9] = species: Rattus norvegicus; assay: Saluretic activity in the rat measured as concentration of chloride in urine; format: functional; procedure, shortened: as §4
[10] = system: Rattus norvegicus; assay: Salidiuretic activity on the basis of the 50 mg/kg po rat assay; Compound was active; details: Urine
[11] = It is the ratio, measured as saluretic activity in the dog as concentration of Na+ in urinary excretion (dose 1.56 mg/Kg, po) to that of K; format: functional, Urine; procedure, shortened: as §2
[12] = species: Rattus norvegicus; assay: Saluretic activity in the rat measured as concentration of Na+ in urine; format: functional; procedure, shortened: as §4
[13] = system: Canis familiaris; assay: Salidiuretic activity on the basis of the 1.56 mg/Kg po dog assay; compound was moderately active; format: functional, organism-based; details: Canis lupus familiaris; Urine
[14] = system: Rattus norvegicus; assay: Salidiuretic activity on the basis of the 50 mg/kg po rat assay; compound was active; format: functional, organism-based; design: dose 50 mg/kg; details: Urine
[15] = system: Rattus norvegicus; assay: Salidiuretic activity on the basis of the 50 mg/kg po rat assay; Compound was moderately active active; format: functional, organism-based; design: dose 50 mg/kg; details: Urine
[16] = It is the ratio, measured as saluretic activity in the dog as concentration of Cl- in urinary excretion (dose 6.25 mg/Kg, perorally) to that of (Na+)+(K+); format: functional, Urine; procedure, shortened: as §2
[17] = system: Canis familiaris; assay: Diuretic activity in the dog (2 animals/dose) at (dose 6.25 mg/Kg), when administered perorally; format: functional, Canis lupus familiaris, Urine; procedure, shortened: as §2
[18] = system: Canis familiaris; assay: Saluretic activity in the dog measured as concentration of K+ in urinary excretion (2 animals/dose) at (dose 6.25 mg/Kg, perorally); format: functional, Canis lupus familiaris, Urine; procedure, shortened: as §3
[19] = system: Canis familiaris; assay: Saluretic activity in the dog measured as concentration of K+ in urinary excretion (2 animals/dose) at (dose 1.56 mg/Kg, perorally); format: functional, Canis lupus familiaris, Urine; procedure, shortened: as §1
[20] = system: Canis familiaris; assay: Saluretic activity in the dog measured as concentration of Na+ in urinary excretion (2 animals/dose) at (dose 0.4 mg/Kg, perorally); format: functional, Canis lupus familiaris, Urine; procedure, shortened: as §3
[21] = It is the ratio, measured as saluretic activity in the dog as concentration of Na+ in urinary excretion (dose 0.4 mg/Kg, perorally) to that of K; format: functional, Urine; procedure, shortened: as §2
[22] = It is the ratio, measured as saluretic activity in the dog as concentration of Cl- in urinary excretion (dose 0.4 mg/kg perorally) to that of (Na+)+(K+); format: functional, Urine; details: route oral; procedure, shortened: as §2
[23] = It is the ratio, measured as saluretic activity in the dog as concentration of Na+ in urinary excretion (dose 6.25 mg/Kg, perorally) to that of K; format: functional, Urine; procedure, shortened: as §2
[24] = It is the ratio, measured as saluretic activity in the dog as concentration of Cl- in urinary excretion ( perorally) to that (Na++K+)
[25] = system: Canis familiaris; assay: Diuretic activity in the dog (2 animals/dose) at (dose 0.4 mg/Kg), when administered perorally; format: functional, Canis lupus familiaris, Urine; procedure, shortened: as §2
[26] = It is the ratio, measured as saluretic activity in the dog as concentration of Na+ in urinary excretion (dose 1.56 mg/Kg, perorally) to that of K; format: functional, Urine; procedure, shortened: as §2
[27] = system: Canis familiaris; assay: Saluretic activity in the dog measured as concentration of Na+ in urinary excretion (2 animals/dose) at (dose 6.25 mg/Kg, perorally); format: functional, Canis lupus familiaris, Urine; procedure, shortened: as §3
[28] = system: Canis familiaris; assay: Saluretic activity in the dog measured as concentration of Cl - in urinary excretion (2 animals/dose) at (1.56 mg/Kg, perorally); format: functional, Canis lupus familiaris, Urine; procedure, shortened: as §1
[29] = system: Canis familiaris; assay: Saluretic activity in the dog measured as concentration of Na+ in urinary excretion (2 animals/dose) at (dose 1.56 mg/Kg, perorally); format: functional, Canis lupus familiaris, Urine; procedure, shortened: as §3
[30] = system: Canis familiaris; assay: Saluretic activity in the dog measured as concentration of Cl - in urinary excretion (2 animals/dose) at (dose 6.25 mg/Kg, perorally); format: functional, Canis lupus familiaris, Urine; procedure, shortened: as §1
[31] = system: Canis familiaris; assay: Saluretic activity in the dog measured as concentration of Cl - in urinary excretion (2 animals/dose) at (dose 0.4 mg/Kg, perorally); format: functional, Canis lupus familiaris, Urine; procedure, shortened: as §1
[32] = system: Canis familiaris; assay: Saluretic activity in the dog measured as concentration of K+ in urinary excretion (2 animals/dose) at (dose 0.4 mg/Kg, perorally); format: functional, Canis lupus familiaris, Urine; procedure, shortened: as §1

SMILES | Saldiuretic activity [1] [m equiv 6hr-1 kg-1] | Saldiuretic activity [2] | Ratio [3] | Saluretic activity [5] [m equiv 5hr-1 kg-1] | Diuretic activity [6] [mL/kg] | Saluretic activity [7] [m equiv 6hr-1 kg-1] | Diuretic activity [8] [ml kg-1 6hr-1] | Saluretic activity [9] [m equiv 5hr-1 kg-1] | Ratio [11] | Saluretic activity [12] [m equiv 5hr-1 kg-1] | Saluretic activity [4] [m equiv 6hr-1 kg-1] | further results
CN(c1ccccc1)c1cc(NCc2cccs2)c(S(=O)(=O)[O-])cc1S(N)(=O)=O.[Na+] | 7.03 | Active | 0.95 | 0.7 | 1.8 | 5.86 | 70.6 | 2 | 4.3 | 1.8 | – | Saldiuretic activity [4]: 1.37 mequiv kg-1 6hr-1; Saldiuretic activity [10]: Active
NS(=O)(=O)c1cc(S(=O)(=O)[O-])c(NCc2ccccc2)cc1S(=O)(=O)C1CCCCC1.[Na+] | 3.94 | – | 1.05 | 1.7 | 0.5 | 3.23 | 51 | 1.8 | 5.8 | 2 | 0.56 | Saldiuretic activity [13]: Weak activity; Saldiuretic activity [14]: Active
CN(c1ccccc1)c1cc(NCc2ccccc2)c(S(=O)(=O)[O-])cc1S(N)(=O)=O.[Na+] | 7.34 | Active | 0.9 | 1.4 | 2.6 | 6.59 | 71.7 | 4 | 4.4 | 3.5 | 1.51 | Saldiuretic activity [15]: Active
NS(=O)(=O)c1cc(S(=O)(=O)[O-])c(NCc2ccco2)cc1Cl.[Na+] | – | – | – | 2.3 | 2.8 | – | 42.4 | 8.3 | – | 7.1 | – | Ratio [16]: 0.9; Diuretic activity [17]: 66.5 ml kg-1 6hr-1; Saldiuretic activity [18]: 0.78 m equiv 6hr-1 kg-1; Saluretic activity [19]: 0.53 m equiv 6hr-1 kg-1; Saluretic activity [20]: 0.45 m equiv 6hr-1 kg-1; Ratio [21]: 2.3; Ratio [22]: 1.1; Ratio [23]: 5.6; Ratio [24]: 1; Diuretic activity [25]: 37 ml kg-1 6hr-1; Ratio [26]: 4.9; Saluretic activity [27]: 4.36 m equiv 6hr-1 kg-1; Concentration of Cl- [28]: 3.24 m equiv 6hr-1 kg-1; Saluretic activity [29]: 2.61 m equiv 6hr-1 kg-1; Saldiuretic activity [30]: 4.74 m equiv 6hr-1 kg-1; Saluretic activity [31]: 0.69 m equiv 6hr-1 kg-1; Saluretic activity [32]: 0.19 m equiv 6hr-1 kg-1
